Assay results from PubChem BioAssay.
The source made the active and inactive calls.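 Rule for the calls, unless noted: active = GFP response above 150% of the DMSO level; inconclusive = fewer than 70 events counted for a yeast strain; inactive = the rest.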

Tests used:
[1] = hit retest on RPL19A-GFP reporter strain – cell-based, S. cerevisiae, flow cytometry, cherry picks, mother/daughter gates, confirmation (AID 2270;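 active = GFP response below 50% of the DMSO control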); settings: 3 h, at 10 µM, stronger effect = lower value, 100 = same GFP as DMSO wells
[2] = yeast TOR pathway reporter LAP4-GFP change – cell-based, cherry picks, flow cytometry, mother/daughter gates, confirmation (AID 2271;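 active = GFP response above 150% of the DMSO control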;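 note: ratio of sample to DMSO plate mean so 100% equals DMSO level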); settings: S. cerevisiae LAP4-GFP strain, 3 h, at 10 µM, stronger effect = higher value, 100 means same as DMSO control
Method in brief: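 Measured by: GFP by flow cytometry. Test system: GFP-fusion yeast strain. Input: yeast cells seeded at OD600 of 0.2. Timing: 30 °C, 3 h compound incubation, rotating. Buffer or medium: synthetic complete medium for yeast. Benchmarks: DMSO-only negative wells, rapamycin 400 ng/mL positive wells. Compound: 10 µM single dose.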

[3] = TOR pathway reporter MEP2-GFP, retest of hits – S. cerevisiae, flow cytometry GFP, cherry picks, confirmation (AID 2272;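 active = GFP response above 150% of the DMSO control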;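 note: ratio of well signal to plate DMSO mean so 100% equals DMSO level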); settings: S. cerevisiae MEP2-GFP strain, 3 h, at 10 µM, stronger effect = higher value
[4] = yeast AGP1-GFP fluorescence change, single-dose – cell-based, flow cytometry, S. cerevisiae, cherry picks, confirmation (AID 2273);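 note: median GFP channel fluorescence over the whole cell population gate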; settings: S. cerevisiae AGP1-GFP strain, 3 h, at 10 µM
[5] = TOR pathway CIT2 reporter hit retest – S. cerevisiae, GFP fusion, cherry picks, mother/daughter gates, confirmation (AID 2274); settings: S. cerevisiae CIT2-GFP strain, flow cytometry, 3 h, at 10 µM, stronger effect = higher value
[6] = measured here: daughter cell gate
[7] = measured here: mother cell gate
[8] = measured here: daughter cell gate response
[9] = measured here: mother cell gate response

Structure (SMILES) | GFP response vs DMSO [1] | GFP response vs DMSO [1, 6] | GFP response vs DMSO [1, 7] | GFP response relative to DMSO [2] | GFP response relative to DMSO [2, 8] | GFP response relative to DMSO [2, 9] | GFP response vs DMSO [3] | GFP response, % of DMSO [4] | GFP response, % of DMSO [5] | GFP response, % of DMSO [5, 6] | GFP response, % of DMSO [5, 7]
COc1ccc(N2C(=O)C(Cl)=C(N(CCO)Cc3ccccc3)C2=O)cc1 | 101% (inactive) | 99.1% | 102% | 98.2% (inactive) | 99.1% | 99.4% | 101% (inactive) | 102% (inactive) | 100% (inactive) | 101% | 99.3%
COc1ccc(OC)c(C(=O)/C=C/c2ccccc2C(F)(F)F)c1 | 97.6% (inactive) | 95.8% | 98.7% | 102% (inactive) | 103% | 103% | 105% (inactive) | 98.9% (inactive) | 94.7% (inactive) | 96.8% | 94.7%
CCOc1ccc(-c2noc(-c3ccncc3)n2)cc1OCC | 96.4% (inactive) | 93.7% | 95.7% | 106% (inactive) | 106% | 106% | 116% (inactive) | 98.8% (inactive) | 102% (inactive) | 103% | 99.3%
Cc1cc(O)c(C(=O)/C=C/c2ccc(Cl)cc2)c(=O)o1 | 97.2% (inactive) | 101% | 95.5% | 180% (active) | 156% | 180% | 110% (inactive) | 99.7% (inactive) | 95% (inactive) | 104% | 86.3%
CCc1nnc(NC(=O)c2ccc(S(=O)(=O)N3CCCC(C)C3)cc2)o1 (stereo not given) | 101% (inactive) | 99.1% | 98.5% | 98.2% (inactive) | 97.5% | 100% | 101% (inactive) | 105% (inactive) | 102% (inactive) | 105% | 99.3%
O=S(=O)(Nc1ccc(Br)cc1)c1cccc2nonc12 | 97.4% (inactive) | 97.5% | 98.3% | 96.5% (inactive) | 95% | 95.6% | 99.5% (inactive) | 93.8% (inactive) | 97.8% (inactive) | 98.3% | 95.6%
CCOC(=O)c1cc(S(=O)(=O)N2CCN(C(=O)OCC)CC2)cn1C | 101% (inactive) | 99% | 101% | 105% (inactive) | 100% | 107% | 107% (inactive) | 95.7% (inactive) | 100% (inactive) | 99.7% | 102%
O=C1C2C3C=CC(C4CC34)C2C(=O)N1/N=C/c1ccc([N+](=O)[O-])o1 (stereo not given) | 101% (inactive) | 105% | 95.8% | 129% (inactive) | 122% | 120% | 106% (inactive) | 101% (inactive) | 107% (inactive) | 112% | 100%
CC1CN(c2nc3ccccn3c(=O)c2/C=C(\C#N)C(N)=O)CC(C)O1 (stereo not given) | 97.8% (inactive) | 97.3% | 95.8% | 96.5% (inactive) | 99% | 95.4% | 106% (inactive) | 99.5% (inactive) | 101% (inactive) | 99.3% | 103%
CC(C)NC(=O)c1ccccc1-c1nc(-c2ccccc2Cl)no1 | 97.2% (inactive) | 96.7% | 98% | 107% (inactive) | 103% | 108% | 97.8% (inactive) | 98.5% (inactive) | 91.3% (inactive) | 93.2% | 90.2%
O=C1ON=C(c2ccccc2)/C1=C\c1ccco1 | 101% (inactive) | 90.8% | 87% | 168% (active) | 143% | 165% | 124% (inactive) | 93.2% (inactive) | 82.2% (inactive) | 89.9% | 70.8%
CCOc1cc(C)c(S(=O)(=O)N2CCCC2)cc1C | 90% (inactive) | 83.8% | 91.1% | 137% (inactive) | 128% | 145% | 92.6% (inactive) | 94.5% (inactive) | 78.5% (inactive) | 72.1% | 80.9%
O=[N+]([O-])c1cc(C(F)(F)F)ccc1Sc1ccc2ccccc2n1 | 95.8% (inactive) | 97% | 96.4% | 115% (inactive) | 109% | 115% | 102% (inactive) | 97.5% (inactive) | 95% (inactive) | 98.3% | 93.3%
CC(C)Oc1ccc(C(=O)/C=C2/C(=O)Nc3ccccc32)cc1 | 88.2% (inactive) | 83.8% | 80.3% | 161% (active) | 119% | 161% | 111% (inactive) | 123% (inactive) | 110% (inactive) | 93.2% | 98.7%
O=C(c1ccc([N+](=O)[O-])o1)N1CCN(c2nc3ccc(F)cc3s2)CC1 | 99.8% (inactive) | 100% | 98.4% | 111% (inactive) | 109% | 115% | 105% (inactive) | 87.7% (inactive) | 101% (inactive) | 103% | 96.1%
CCNC(=O)/C(C#N)=C/c1c(N(Cc2ccccc2)Cc2ccccc2)nc2ccccn2c1=O | 101% (inactive) | 101% | 102% | 102% (inactive) | 101% | 103% | 110% (inactive) | 99.3% (inactive) | 105% (inactive) | 108% | 104%
CCSc1nnc(NC(=O)c2ccccn2)s1 | 101% (inactive) | 100% | 99.8% | 257% (active) | 223% | 254% | 122% (inactive) | 93.8% (inactive) | 97.8% (inactive) | 104% | 91%
COc1ccc(N(CC(=O)N/N=C/c2cc(OC)ccc2OC)S(=O)(=O)c2ccccc2)cc1 | 96% (inactive) | 97.4% | 86.9% | 92.8% (inactive) | 96% | 92.9% | 96.2% (inactive) | 99.1% (inactive) | 99.7% (inactive) | 101% | 99.7%
CC(=O)c1ccc(Sc2ccccn2)c([N+](=O)[O-])c1 | 98.4% (inactive) | 99.4% | 95.8% | 99.2% (inactive) | 99.2% | 97.2% | 102% (inactive) | 93.1% (inactive) | 101% (inactive) | 103% | 99.7%
Cc1noc2ncnc(Sc3ccc(Cl)cc3)c12 | 96.6% (inactive) | 94.9% | 97.2% | 140% (inactive) | 130% | 141% | 102% (inactive) | 94.7% (inactive) | 104% (inactive) | 101% | 102%
O=C(N/N=C/c1c(Cl)cccc1Cl)c1cccc(F)c1 | 95.6% (inactive) | 95.3% | 94% | 92.9% (inactive) | 94.4% | 93.4% | 103% (inactive) | 97.5% (inactive) | 97.2% (inactive) | 99.3% | 97.1%
c1ccc(CSc2ccc(-c3ccccn3)nn2)cc1 | 101% (inactive) | 97.1% | 91.9% | 108% (inactive) | 104% | 106% | 114% (inactive) | 96.7% (inactive) | 97.3% (inactive) | 97.4% | 93.2%
COc1cccc(-c2nnc(NC(=O)c3ccc(S(=O)(=O)N4CCOCC4)cc3)o2)c1 | 97.6% (inactive) | 97.8% | 96.5% | 97.7% (inactive) | 99% | 97.4% | 101% (inactive) | 100% (inactive) | 100% (inactive) | 99.3% | 100%
O=[N+]([O-])c1ccc(Sc2ccccc2)nc1 | 97.8% (inactive) | 97.3% | 98% | 104% (inactive) | 104% | 105% | 108% (inactive) | 105% (inactive) | 101% (inactive) | 101% | 103%
O=S(=O)(c1ccc(Cl)cc1)c1ccccn1 | 96.2% (inactive) | 96.4% | 95.8% | 94.1% (inactive) | 96% | 93.4% | 101% (inactive) | 98.2% (inactive) | 103% (inactive) | 101% | 105%
CCOC(=O)c1ccc(NC(=O)CCc2nc(-c3ccc(Cl)cc3)no2)cc1 | 99.4% (inactive) | 100% | 101% | 99.2% (inactive) | 99.2% | 100% | 98.3% (inactive) | 95.4% (inactive) | 105% (inactive) | 105% | 104%
CCOC(=O)c1ccc(NC(=O)c2nc(S(=O)(=O)Cc3ccccc3)ncc2Cl)cc1 | 99.5% (inactive) | 99% | 98.9% | 93.8% (inactive) | 95.6% | 95.2% | 102% (inactive) | 101% (inactive) | 97.8% (inactive) | 94.8% | 97.7%
CC(=O)Nc1ccc(NC(=O)c2nc(S(=O)(=O)Cc3ccccc3)ncc2Cl)cc1 | 98.5% (inactive) | 99.8% | 96.9% | 106% (inactive) | 105% | 105% | 110% (inactive) | 96.8% (inactive) | 100% (inactive) | 101% | 99.3%
CCc1cccc2sc(N3CCN(C(=O)c4ccc([N+](=O)[O-])o4)CC3)nc12 | 82.5% (inactive) | 85.9% | 70.2% | 251% (active) | 125% | 222% | 172% (inactive) | 108% (inactive) | 108% (inactive) | 99.3% | 102%
Cc1ccccc1OC1CCN(C(=O)C2CCC(=O)N(C3CCCC3)C2)CC1 (stereo not given) | 97.6% (inactive) | 98.4% | 97.7% | 101% (inactive) | 99.2% | 99.3% | 105% (inactive) | 96.6% (inactive) | 95.5% (inactive) | 95.4% | 95%
